Results: ChEMBL document CHEMBL5058577, “EUbOPEN Chemogenomics Library 2 (Multiplex)” (2022)

Tested on: HEK-293T
Assay: Multiplex assay against HEK293T
Format: toxicity, cell-based
Details: human
In short: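 Values for tubulin, mitochondrial-mass and membrane-permeability phenotypes are per cents of cells with healthy nuclei. These cells were identified by CellPathfinder machine-learning gating of live cells that had been stained at seeding with Hoechst33342, BioTracker Green Microtubule Cytoskeleton Dye, MitoTracker Red and Annexin V Alexa Fluor 680 and imaged on a CQ1 microscope at 37°C and 5% CO2 after compound addition. The gating first set Hoechst high-intensity objects apart from normal cells, then split normal cells into healthy, pyknosed or fragmented nuclei, and pyknosed cells into mitotic or apoptotic.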

[1] = 12 h, 1 µM, compound concentration 1 uM, replicate 1
[2] = 12 h, 1 µM, compound concentration 1 uM, replicate 2
[3] = 12 h, 10 µM, compound concentration 10 uM, replicate 1
[4] = 12 h, 10 µM, compound concentration 10 uM, replicate 2
[5] = 24 h, 1 µM, compound concentration 1 uM, replicate 1
[6] = 24 h, 1 µM, compound concentration 1 uM, replicate 2
[7] = 24 h, 10 µM, compound concentration 10 uM, replicate 1
[8] = 24 h, 10 µM, compound concentration 10 uM, replicate 2
[9] = 48 h, 1 µM, compound concentration 1 uM, replicate 1
[10] = 48 h, 1 µM, compound concentration 1 uM, replicate 2
[11] = 48 h, 10 µM, compound concentration 10 uM, replicate 1
[12] = 48 h, 10 µM, compound concentration 10 uM, replicate 2

COc1cc(C(=O)N(CCCc2ccccc2)Cc2ccc(CC(=O)O)cc2)cc(OC)c1C
Population Apoptotic (%) [1]: 45% | Population Fragmented Nuclei (%) [1]: 7% | Population Healthy Nuclei (%) [1]: 82% | Population Hoechst High Intensity Objects (%) [1]: 5% | Population Membrane Permeable-Phenotype (%) [1]: 0% | Population Mitochondria Different-Phenotype (%) [1]: 47% | Population Mitotic Cells (%) [1]: 55% | Population Normal (%) [1]: 94% | Population Pyknosed Nuclei (%) [1]: 10% | Population Tubulin-Different-Phenotype (%) [1]: 31% | Total Cell Count [1]: 395 | Population Apoptotic (%) [2]: 44% | Population Fragmented Nuclei (%) [2]: 6% | Population Healthy Nuclei (%) [2]: 84% | Population Hoechst High Intensity Objects (%) [2]: 4% | Population Mitochondria Different-Phenotype (%) [2]: 50% | Population Normal (%) [2]: 95% | Population Pyknosed Nuclei (%) [2]: 9% | Population Tubulin-Different-Phenotype (%) [2]: 19% | Total Cell Count [2]: 410 | Population Apoptotic (%) [3]: 30% | Population Fragmented Nuclei (%) [3]: 6% | Population Healthy Nuclei (%) [3]: 77% | Population Hoechst High Intensity Objects (%) [3]: 8% | Population Membrane Permeable-Phenotype (%) [3]: 1% | Population Mitochondria Different-Phenotype (%) [3]: 46% | Population Mitotic Cells (%) [3]: 70% | Population Normal (%) [3]: 91% | Population Pyknosed Nuclei (%) [3]: 15% | Population Tubulin-Different-Phenotype (%) [3]: 52% | Total Cell Count [3]: 431 | Population Apoptotic (%) [4]: 47% | Population Fragmented Nuclei (%) [4]: 4% | Population Healthy Nuclei (%) [4]: 82% | Population Hoechst High Intensity Objects (%) [4]: 6% | Population Membrane Permeable-Phenotype (%) [4]: 0% | Population Mitochondria Different-Phenotype (%) [4]: 67% | Population Mitotic Cells (%) [4]: 52% | Population Normal (%) [4]: 93% | Population Pyknosed Nuclei (%) [4]: 13% | Population Tubulin-Different-Phenotype (%) [4]: 44% | Total Cell Count [4]: 438 | Population Apoptotic (%) [5]: 32% | Population Fragmented Nuclei (%) [5]: 7% | Population Healthy Nuclei (%) [5]: 78% | Population Hoechst High Intensity Objects (%) [5]: 5% | Population Membrane Permeable-Phenotype (%) [5]: 0% | Population Mitochondria Different-Phenotype (%) [5]: 27% | Population Mitotic Cells (%) [5]: 67% | Population Normal (%) [5]: 94% | Population Pyknosed Nuclei (%) [5]: 14% | Population Tubulin-Different-Phenotype (%) [5]: 15% | Total Cell Count [5]: 483 | Population Apoptotic (%) [6]: 48% | Population Healthy Nuclei (%) [6]: 82% | Population Hoechst High Intensity Objects (%) [6]: 3% | Population Mitochondria Different-Phenotype (%) [6]: 26% | Population Mitotic Cells (%) [6]: 51% | Population Normal (%) [6]: 96% | Population Pyknosed Nuclei (%) [6]: 9% | Population Tubulin-Different-Phenotype (%) [6]: 10% | Total Cell Count [6]: 507 | Population Apoptotic (%) [7]: 34% | Population Fragmented Nuclei (%) [7]: 7% | Population Healthy Nuclei (%) [7]: 80% | Population Hoechst High Intensity Objects (%) [7]: 7% | Population Membrane Permeable-Phenotype (%) [7]: 0% | Population Mitochondria Different-Phenotype (%) [7]: 39% | Population Mitotic Cells (%) [7]: 65% | Population Normal (%) [7]: 92% | Population Pyknosed Nuclei (%) [7]: 12% | Population Tubulin-Different-Phenotype (%) [7]: 43% | Total Cell Count [7]: 549 | Population Apoptotic (%) [8]: 42% | Population Healthy Nuclei (%) [8]: 79% | Population Hoechst High Intensity Objects (%) [8]: 6% | Population Mitochondria Different-Phenotype (%) [8]: 50% | Population Mitotic Cells (%) [8]: 57% | Population Normal (%) [8]: 93% | Population Tubulin-Different-Phenotype (%) [8]: 38% | Total Cell Count [8]: 526 | Population Apoptotic (%) [9]: 30% | Population Fragmented Nuclei (%) [9]: 12% | Population Healthy Nuclei (%) [9]: 77% | Population Hoechst High Intensity Objects (%) [9]: 1% | Population Membrane Permeable-Phenotype (%) [9]: 1% | Population Mitochondria Different-Phenotype (%) [9]: 16% | Population Mitotic Cells (%) [9]: 69% | Population Normal (%) [9]: 98% | Population Pyknosed Nuclei (%) [9]: 9% | Population Tubulin-Different-Phenotype (%) [9]: 11% | Total Cell Count [9]: 812 | Population Apoptotic (%) [10]: 26% | Population Fragmented Nuclei (%) [10]: 9% | Population Healthy Nuclei (%) [10]: 83% | Population Hoechst High Intensity Objects (%) [10]: 3% | Population Mitochondria Different-Phenotype (%) [10]: 17% | Population Mitotic Cells (%) [10]: 73% | Population Normal (%) [10]: 96% | Population Pyknosed Nuclei (%) [10]: 7% | Population Tubulin-Different-Phenotype (%) [10]: 9% | Total Cell Count [10]: 753 | Population Apoptotic (%) [11]: 32% | Population Fragmented Nuclei (%) [11]: 12% | Population Healthy Nuclei (%) [11]: 76% | Population Hoechst High Intensity Objects (%) [11]: 4% | Population Membrane Permeable-Phenotype (%) [11]: 1% | Population Mitochondria Different-Phenotype (%) [11]: 29% | Population Mitotic Cells (%) [11]: 67% | Population Normal (%) [11]: 95% | Population Pyknosed Nuclei (%) [11]: 11% | Population Tubulin-Different-Phenotype (%) [11]: 29% | Total Cell Count [11]: 729 | Population Apoptotic (%) [12]: 33% | Population Fragmented Nuclei (%) [12]: 15% | Population Healthy Nuclei (%) [12]: 75% | Population Hoechst High Intensity Objects (%) [12]: 8% | Population Mitochondria Different-Phenotype (%) [12]: 37% | Population Mitotic Cells (%) [12]: 66% | Population Normal (%) [12]: 91% | Population Pyknosed Nuclei (%) [12]: 9% | Population Tubulin-Different-Phenotype (%) [12]: 34% | Total Cell Count [12]: 632
